Laboratory results from ChEMBL document CHEMBL4028890, “A Positive Allosteric Modulator of the Serotonin 5-HT2C Receptor for Obesity” (J Med Chem, 2017).

What was measured:
[1] = molecular target: T1, 5-hydroxytryptamine receptor 2C (Homo sapiens) (UniProt P28335); experiment: Positive allosteric modulation of human 5-HT2C receptor expressed in human HeLa-K1 cells assessed as potentiation of 5-HT-induced inositol monophosphate release at 10 uM after 20 mins by HTRF assay relative to control; format: functional, cell-based
T1 sequence (whole entry): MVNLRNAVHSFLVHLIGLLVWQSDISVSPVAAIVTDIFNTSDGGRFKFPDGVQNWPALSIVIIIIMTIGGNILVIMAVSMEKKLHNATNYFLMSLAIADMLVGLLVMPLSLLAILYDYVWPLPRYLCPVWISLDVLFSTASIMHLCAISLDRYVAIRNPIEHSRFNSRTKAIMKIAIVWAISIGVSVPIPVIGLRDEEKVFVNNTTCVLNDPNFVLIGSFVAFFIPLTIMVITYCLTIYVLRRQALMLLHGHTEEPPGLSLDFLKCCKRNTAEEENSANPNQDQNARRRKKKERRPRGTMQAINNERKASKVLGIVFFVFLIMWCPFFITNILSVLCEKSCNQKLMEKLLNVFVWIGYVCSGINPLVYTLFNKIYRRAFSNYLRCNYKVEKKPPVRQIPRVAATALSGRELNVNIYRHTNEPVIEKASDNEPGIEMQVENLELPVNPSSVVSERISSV
Procedure, shortened: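 IP-One HTRF assay in CHO-K1 cells (human 5-HT2A, 5-HT2B) or HeLa-K1 cells (human 5-HT2C), seeded and grown 24 h at 37 °C. Test compound and/or 5-HT added in stimulation buffer, then 20 min at 37 °C before IP1 read-out. Data normalized to 5-HT maximal effect and fitted by nonlinear regression. Triplicates, mean ± SD.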

Rattus norvegicus = organism: Rattus norvegicus; experiment: Toxicity in Wistar rat assessed as induction of malaise at 0.4 M measured 30 mins for 2 days by conditioned taste aversion test; details: in vivo, 0.5 h
Procedure, shortened: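 Rats water-deprived 24 h, then trained to drink from a graded bottle in 30 min sessions for 4 days. On day 5, 0.1% saccharin replaced water, and 30 min later rats got ip vehicle, compound (2 mg/kg) or LiCl (0.4 M, 7.5 mL/kg). Water intake was recorded over 30 min on the next 2 days, then a water or saccharin choice was measured.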

Compound	Activity [1] [%]	Activity (Rattus norvegicus)
c1ccc(Cn2cc(CNc3ccncn3)c3ccccc32)cc1	0	–
FC(F)(F)c1ccccc1Cn1cc(CNc2cccnc2)c2ccccc21	9	–
c1ccc(Cn2cc(CNc3ncccn3)c3ccccc32)cc1	0	–
Brc1ccccc1Cn1cc(CNc2cccnc2)c2ccccc21	0	–
[Cl-].[Li+] [CHLOROLITHIUM]	–	Toxic
Cc1ccccc1Cn1cc(CNc2cccnc2)c2ccccc21	7	–
N#Cc1ccccc1Cn1cc(CNc2cccnc2)c2ccccc21	7	–
N#Cc1ccc(Cn2cc(CNc3cccnc3)c3ccccc32)cc1	7	–
Fc1cccc(Cn2cc(CNc3cccnc3)c3ccccc32)c1	22	–
c1ccc(Cn2cc(CNc3cccnn3)c3ccccc32)cc1	9	–
Clc1ccccc1Cn1cc(CNc2cccnc2)c2ccccc21	7	–
COc1cccc(Cn2cc(CNc3cccnc3)c3ccccc32)c1	0	–

Now from value to molecule, other results behind:

Activity [1] [%]	Compound	Activity (Rattus norvegicus)
22	N#Cc1cccc(Cn2cc(CNc3cccnc3)c3ccccc32)c1	–
24	Cc1ccc(Cn2cc(CNc3cccnc3)c3ccccc32)cc1	–
0	Cc1ncccc1NCc1cn(Cc2ccccc2)c2ccccc12	–
9	c1cncc(NCc2cn(Cc3ccncc3)c3ccccc23)c1	–
21	Cc1ccncc1NCc1cn(Cc2ccccc2)c2ccccc12	–
0	FC(F)(F)c1cccc(Cn2cc(CNc3cccnc3)c3ccccc32)c1	–
6	Brc1ccc(Cn2cc(CNc3cccnc3)c3ccccc32)cc1	–
0	c1ccc(Cn2cc(CNc3cccnc3)c3ccccc32)nc1	–
